The source of these data is PMC8693849 (RSC Advances, 2021).

One data set concerns P. fluorescens (S 97). Put plainly: Agar diffusion method, zone of inhibition. It counts as cell-based, Pseudomonas fluorescens. The conditions noted are these: P. fluorescens (S 97), 15 μg mL^−1, 24 h, average of triplicate. An outline of the steps:
(§1)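 Bacterial strains were tested by agar diffusion on nutrient agar (peptone 5 and meat extract 3 g L⁻¹ in distilled water, pH 7.0, 2% agar, autoclaved 121 °C for 20 min). Each test compound (1 mg) was dissolved in 1 mL DMSO and made up to 10 mL with sterile water (100 μg mL⁻¹ stock). The solution was placed in the agar, and inhibition zones were measured after 24 h incubation. Values are the mean of triplicate readings.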
On the technique in general: A growth-free zone around the sample is the usual read-out of agar diffusion tests.

The next data set relates to C. albicans. Put plainly: Agar diffusion method, zone of inhibition. It counts as cell-based, Candida albicans. The following applies: C. albicans, average of triplicate. An outline of the steps: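 For agar diffusion against C. albicans, each test compound (1 mg) was dissolved in 1 mL DMSO and diluted to 10 mL with sterile water (100 μg mL⁻¹ stock). The solution was placed in the agar, and the inhibition zone diameter was read after 24 h. Values are the average of triplicate readings.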

Data set [1] relates to K. pneumoniae (MDR clinical isolate). The data set can be described thus: Zone of inhibition against MDR clinical isolate. It counts as cell-based. The conditions noted are these: MDR K. pneumoniae clinical isolate, 15 μg mL^−1.
A further data set relates to VERO cells. The data set can be described thus: In vitro cytotoxicity, MTT assay. The following applies: normal VERO cells, 72 h, Table 4. It counts as cell-based, African Green Monkey.
Data set [2] has as its system K. pneumoniae (MDR clinical isolate). The data set can be described thus: Minimal inhibitory concentration. It counts as cell-based. An outline of the steps:
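Broth microdilution against MDR clinical isolates: 80 μl Mueller–Hinton broth plus 20 μl tween 80 received 100 μl test compound, then two-fold serial dilution. Each well was inoculated with 100 μl of 0.5 McFarland suspension ([…]) and incubated covered at 35 ± 2 °C for 24 h. MIC is the lowest concentration inhibiting growth.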

Data set [3] has the same test system. Put plainly: Minimum bactericidal concentration. It counts as cell-based. The conditions noted are these: >4 = bacteriostatic.
For another data set, the system named is Gram-negative bacteria. Put plainly: Agar diffusion method. It counts as cell-based, P. phaseolicola (GSPB 2828) and P. fluorescens (S 97). The following applies: summary of Table 1. An outline of the steps:
as §1

A further data set deals with S. pyogenes (ATCC 19615). The data set can be described thus: Agar diffusion method, zone of inhibition. It counts as cell-based, Streptococcus pyogenes. The conditions noted are these: S. pyogenes (ATCC 19615), 10 μg mL^−1, 24 h, average of triplicate.
Data set [4] concerns MRSA1 (methicillin resistant S. aureus). Put plainly: Zone of inhibition against MDR clinical isolate. It counts as cell-based. The conditions noted are these: MRSA1 clinical isolate, 15 μg mL^−1.
Another data set deals with S. aureus (ATCC 25923). Put plainly: Agar diffusion method, zone of inhibition. It counts as cell-based, Staphylococcus aureus. The following applies: S. aureus (ATCC 25923), average of triplicate. An outline of the steps: as §1

As to “2-(5-(4-Chlorophenyl)-6-cyano-2-(2-hydroxyphenyl)-7-imino-1,2-dihydro-[1,2,4]triazolo[1,5-a]pyrimidin-3(7H)-yl)propanoic acid [Compound 8a]”, the “Diameter of zone inhibition” value with P. fluorescens (S 97) came out at 29 mm; in the data set on C. albicans (10 μg mL^−1, 24 h), 10 mm; in the data set on C. albicans (15 μg mL^−1, 24 h), 13 mm; in data set [1], 28 mm; in the data set on S. pyogenes (ATCC 19615) it was 12 mm; in data set [4] it was 6 mm. The “Diameter of zone inhibition” value with S. aureus (ATCC 25923) (10 μg mL^−1, 24 h) amounted to 13 mm; with S. aureus (ATCC 25923) (15 μg mL^−1, 24 h) it was 20 mm. The CC50 with VERO cells was found to be 125 µg/mL. Further, the MIC in [2] (K. pneumoniae, Table 3) was 12.5 µg/mL; in [2] (MDR K. pneumoniae clinical isolate, Table 2), 12.5 µg/mL. Moreover, in data set [3], the “MIC index (MBC/MIC)” value was > 4. In addition, the “Activity against Gram-negative bacteria” value with Gram-negative bacteria is on record as “active”.

The term CC50 denotes the concentration at which the toxic effect on the cells reaches its halfway point. A high value points to lower toxicity to the cells. The term MIC denotes the lowest concentration that inhibits growth of the organism. Lower therefore signals a more susceptible organism.
